Results on 1 compound are retold here after ChEMBL document CHEMBL1649090, “Discovery of (7R)-14-cyclohexyl-7-{[2-(dimethylamino)ethyl](methyl) amino}-7,8-dihydro-6H-indolo[1,2-e][1,5]benzoxazocine-11-carboxylic acid (MK-3281), a potent and orally bioavailable finger-loop inhibitor of the hepatitis C virus NS5B polymerase” (J Med Chem, 2011).

Series [1] can be described thus: Oral bioavailability in Sprague-Dawley rat at 3 mg/kg. The settings on record: in vivo. Format: ADME, organism-based. An outline of the steps:
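Single-dose rat PK with the compound given as its TFA salt to Sprague-Dawley rats (n = 3) in DMSO/PEG400/water 20%/60%/20%. Dosing was 3 mg/kg iv and 3 mg/kg po.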

The nature of series [2]: Intrinsic clearance in human liver microsomes assessed per mg of protein. In kind it is ADME, Microsome. In general terms: Liver microsomes are a subcellular fraction often used to study metabolism.
A short description of series [3]: Ratio of drug level in liver to plasma in Sprague-Dawley rat liver at 3 mg/kg, po after 6 hrs. Further details: dose 3 mg/kg, route oral. In kind it is ADME, organism-based. An outline of the steps: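 Sprague-Dawley rats (n = 3) received the compound as its TFA salt in DMSO/PEG400/water 20%/60%/20%, as a single iv dose of 3 mg/kg or a single oral dose of 3 mg/kg. Liver tissue and plasma concentrations were measured 6 h after the oral dose.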

In series [4] the test system is Hepatitis C virus. The series can be described thus: Antiviral activity against HCV3a. The note with it: genotype 3a. Format: functional, organism-based, Hepacivirus hominis.
The test system of series [5] is Hepatitis C virus. The series can be described thus: Antiviral activity against HCV2b. The note with it: genotype 2b. Format: functional, organism-based, Hepacivirus hominis.
Series [6] can be described thus: Terminal half life in Sprague-Dawley rat at 3 mg/kg, iv and 3 mg/kg, po. In kind it is ADME, organism-based. The settings on record: in vivo. The method, boiled down: (§1)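 Single-dose PK of the bis-HCl salt, n = 3 per species (dog po n = 2). Intravenous doses: rat 3, dog 1, rhesus 2 mg/kg, in DMSO/PEG400/water 20%/60%/20%. Oral doses: rat 3, dog 2, rhesus 4 mg/kg, in PEG400 for rat and dog and PEG400/water 70%/30% for rhesus.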

The nature of series [7]: Volume of distribution at steady state in dog at 1 mg/kg, iv and 2 mg/kg, po. The settings on record: in vivo, read-out: Vdss. In kind it is ADME, organism-based, Canis lupus familiaris. An outline of the steps: (§2)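 Single iv and single oral doses, given as the bis-HCl salt, in rat, dog and rhesus, n = 3 per species (dog oral n = 2). The iv vehicle was DMSO/PEG400/water 20%/60%/20%. Oral vehicle was PEG400 for rat and dog and PEG400/water 70%/30% for rhesus. Values are mean ± SD.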

A short description of series [8]: Terminal half life in dog at 1 mg/kg, iv and 2 mg/kg, po. Format: ADME, organism-based, Canis lupus familiaris. The settings on record: in vivo. An outline of the steps:
as §2

Series [9] can be described thus: Cmax in dog at 1 mg/kg, iv and 2 mg/kg, po. The settings on record: in vivo. In kind it is ADME, organism-based, Canis lupus familiaris. An outline of the steps: as §1
Series [10] is described as follows: Oral bioavailability in dog at 2 mg/kg, po. The settings on record: in vivo. Format: ADME, organism-based, Canis lupus familiaris. An outline of the steps: as §1
The nature of series [11]: Terminal half life in rhesus monkey at 2 mg/kg, iv and 4 mg/kg, po. Format: ADME, organism-based, Macaca mulatta. The settings on record: in vivo. The method, boiled down: as §2
Series [12] in a line: AUC in rhesus monkey at 4 mg/kg, po. Further details: dose 4 mg/kg, route oral. In kind it is ADME, organism-based, Macaca mulatta. The note with it: plasma. An outline of the steps: as §1
Series [13] is described as follows: Oral bioavailability in rhesus monkey at 4 mg/kg. Format: ADME, organism-based, Macaca mulatta. The settings on record: in vivo. The method, boiled down:
as §1

Series [14] concerns the target Macrophage metalloelastase (Homo sapiens, UniProt P39900). The series can be described thus: Inhibition of MMP12.
Series [15] concerns the target DNA polymerase beta (Homo sapiens) (UniProt P06746). The series can be described thus: Inhibition of human DNA polymerase beta up to 50 uM.
The species entered for the next series is Homo sapiens. The series can be described thus: Inhibition of human DNA polymerase gamma up to 50 uM.
The test system of series [16] is Hepatitis C virus. The series can be described thus: Antiviral activity against HCV1b infected in humanized uPA+/+-SCID mouse assessed as reduction of viremia at 50 mg/kg, ip bid for 4 days. In kind it is functional, Hepacivirus hominis. The note with it: route intraperitoneal. An outline of the steps: (§3)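 Three chimeric uPA+/+-SCID mice with human hepatocytes, infected with genotype 1b HCV, received the dose intraperitoneally twice daily for 4 days in PEG400/water 30%/70%. Three vehicle-only mice were dosed for four days as controls. Plasma HCV RNA change is reported per animal and as mean, in log10 (lower limit 315 IU/mL). Follow-up ran to day 21. Plasma trough drug was measured 12 h after the last dose.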

In series [17] the test system is Hepatitis C virus. The series can be described thus: Antiviral activity against HCV1b infected in humanized uPA+/+-SCID mouse assessed as reduction of plasma viral RNA level at 50 mg/kg, ip bid for 4 days. Format: functional, Hepacivirus hominis. The settings on record: route intraperitoneal. An outline of the steps: as §3
Series [18] relates to Hepatitis C virus. The series can be described thus: Antiviral activity against HCV1b infected in humanized uPA+/+-SCID mouse assessed as reduction of plasma viral RNA level at 10 mg/kg, ip bid for 4 days. Format: functional, Hepacivirus hominis. The settings on record: route intraperitoneal. An outline of the steps: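 Chimeric uPA+/+-SCID mice with human hepatocytes, infected with genotype 1b HCV, were dosed twice daily. The drop in plasma HCV RNA is given as mean log10. Plasma drug concentration was measured 12 h after the last dose.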

The source made the active and inactive calls. No cut-off for these calls is given here.

Chain of Macrophage metalloelastase (P39900 whole entry): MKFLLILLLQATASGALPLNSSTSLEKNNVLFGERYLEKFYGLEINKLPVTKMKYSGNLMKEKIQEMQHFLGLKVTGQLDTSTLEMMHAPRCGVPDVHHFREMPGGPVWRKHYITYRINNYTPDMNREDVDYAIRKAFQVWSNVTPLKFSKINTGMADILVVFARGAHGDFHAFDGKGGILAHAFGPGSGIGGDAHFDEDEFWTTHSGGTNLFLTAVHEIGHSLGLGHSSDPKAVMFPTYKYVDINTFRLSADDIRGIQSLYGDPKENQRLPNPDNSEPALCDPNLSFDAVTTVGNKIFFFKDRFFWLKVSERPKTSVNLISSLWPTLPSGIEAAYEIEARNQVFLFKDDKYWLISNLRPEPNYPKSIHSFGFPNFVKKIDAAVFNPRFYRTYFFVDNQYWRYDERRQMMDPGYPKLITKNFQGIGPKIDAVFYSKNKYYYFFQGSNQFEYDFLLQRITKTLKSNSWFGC

Consider `CN(C)CCN(C)[C@H]1COc2ccccc2-c2c(C3CCCCC3)c3ccc(C(=O)O)cc3n2C1` [MK-3281], for which the bioavailability in series [1] turned out to be 49%; in series [10] it was 78%; in series [13], 35%. For the same compound, the microsomal CLint in series [2] amounted to 7 µL/min/mg. The partition ratio (Kp) at 6 h in series [3] came to 5. Besides, the EC50 in the series on Hepatitis C virus [4] amounted to 37 nM; in the series on Hepatitis C virus [5] it was 1830 nM. Moreover, the half-life in series [6] was 3.4 h; in [8], 6.1 h; in [11], 5.7 h. Further, the Vd in series [7] came out at 2.6 L/kg. The same compound showed a Cmax in series [9] of 1000 nM. For the same compound, the AUC in series [12] stood at 7.4 µM·h. The compound also came in with an IC50 in [14] of 8300 nM. For the same compound, the inhibition result (in series [15]; in the series filed under Homo sapiens) was “inactive” in each case. Besides, the “fold change (FC)” value is reported as -3.94 in the series with Hepatitis C virus [16], 3.13 in the series on Hepatitis C virus [17] and 1.4 with Hepatitis C virus [18].

In general, bioavailability refers to the share of a dose that reaches the circulation, judged against a reference dose that is usually intravenous. A word on the microsomal CLint: it is a measure of how fast metabolising enzymes remove a compound, apart from limits set by blood flow. Broadly, the Kp is tissue or fluid exposure divided by exposure in the circulation. In general, EC50 refers to the concentration giving half of the maximal effect. The term half-life denotes how long it takes for the measured level to halve. What is called Cmax is the peak of the concentration-time curve. As usually defined, the AUC is the area under the concentration-time curve, a measure of exposure. Usually IC50 stands for the concentration needed to halve the response being measured.
